Assay outcomes from PubChem BioAssay.
Rows were chosen to be rich in hits. Some 3.5% of all compounds tested hit in one or more screens of this group.
MrgX1 antag – antagonists of human MrgX1 receptor, primary screen, HEK293 cells, Fluo-4 calcium flux; Mas-related G-protein coupled receptor member X1 (Homo sapiens), Q96LB2; BAM8-22 antagonism; hits give low values; B-score at 10 µM; actives 1.3% (n = 310,000);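 active = calcium-response B-score plate-corrected more than 3 library SD below zero, starting fluorescence within 5 deviations, no agonist response on first addition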;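 note: peak minus trough fluorescence over baseline after final BAM8-22 challenge near maximal dose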
Target sequence (Q96LB2 whole entry, looked up): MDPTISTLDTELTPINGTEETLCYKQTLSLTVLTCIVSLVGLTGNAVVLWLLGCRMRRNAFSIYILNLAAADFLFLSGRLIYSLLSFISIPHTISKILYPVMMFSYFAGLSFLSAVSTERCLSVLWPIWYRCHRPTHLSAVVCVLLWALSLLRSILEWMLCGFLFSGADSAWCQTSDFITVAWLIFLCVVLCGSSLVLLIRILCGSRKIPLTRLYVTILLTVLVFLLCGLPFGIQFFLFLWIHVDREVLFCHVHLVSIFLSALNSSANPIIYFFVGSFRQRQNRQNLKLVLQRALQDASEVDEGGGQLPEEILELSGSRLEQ
MrgX1 PAM – positive allosteric modulators of MrgX1, primary screen, HEK293 cells, Fluo-4 calcium flux | Mas-related G-protein coupled receptor member X1 (Homo sapiens), Q96LB2 | FDSS; hits give high values | B-score at 10 µM | actives 0.63% (n = 310,000);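 active = plate-corrected calcium response at least 3 library SD above typical, normal starting fluorescence, not activating the receptor alone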;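 note: compound read alongside a low EC10 to EC30 dose of BAM8-22 agonist; peak minus trough fluorescence over baseline measured at the second addition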
RGS4 pot – RGS4 potentiators or activators, primary screen, cell-based, HEK293 M3R inducible RGS4, calcium flux. actives 0.92% (n = 310,000). B-score at 10 µM. carbachol calcium flux Fluo4; hits give low values. AID 463111, 2010;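 active = B-score of the integrated calcium signal more than 4 SD below the library mean, with starting fluorescence not abnormally high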;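 note: negative B-score means reduced calcium response which marks RGS4 activation or potentiation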
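System: HEK293 FlpIn-TREx cells, stable M3R, doxycycline-inducible RGS4. Timing: overnight RGS4 induction, 30 min dye load 37 °C, 20 min compound RT. Also added: carbachol, ECmax concentration. Measured by: Fluo4 fluorescence kinetic imaging of calcium. Evaluation: integrated calcium ratio converted to B score.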
MrgX1 ag – agonists of human MrgX1 receptor, primary screen, HEK293 cells, Fluo-4 calcium flux; Mas-related G-protein coupled receptor member X1 (Homo sapiens), Q96LB2; B-score at 10 µM; Fluo-4 calcium fluorescence, agonist mode; hits give high values; actives 0.44% (n = 310,000);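 active = calcium response B-score plate-corrected fluorescence ratio at least 3 library SD, with starting fluorescence B-score inside 5 SD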
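Material – MrgX1-expressing HEK293 cells · Input – 15,000 cells seeded per well · Dosing – compound as first of three additions · Times – overnight seeding, then 1 h dark dye loading · Measured by – kinetic Fluo-4 NW fluorescence of intracellular calcium · Read-out – B-scored fluorescence response ratio · Benchmarks – positive and negative control wells on each plate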
RGS4 inh – RGS4 inhibitors, primary screen, cell-based, HEK293 M3R inducible RGS4, calcium flux; Regulator of G-protein signaling 4 (Homo sapiens), P49798; Fluo-4 calcium flux; hits give high values; triggered by carbachol at its EC20; B-score at 10 µM; actives 0.45% (n = 310,000); AID 463165, 2010;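 active = B-score, a plate-corrected calcium signal, over three deviations above library mean, with baseline fluorescence within five deviations of library mean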;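 note: RGS4 expression induced by doxycycline in cells with stable M3 receptor; B-score is computed from the integrated fluorescence ratio over baseline after carbachol; higher B-score means a larger calcium signal and so more RGS4 inhibition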
Target sequence (P49798 whole entry, looked up): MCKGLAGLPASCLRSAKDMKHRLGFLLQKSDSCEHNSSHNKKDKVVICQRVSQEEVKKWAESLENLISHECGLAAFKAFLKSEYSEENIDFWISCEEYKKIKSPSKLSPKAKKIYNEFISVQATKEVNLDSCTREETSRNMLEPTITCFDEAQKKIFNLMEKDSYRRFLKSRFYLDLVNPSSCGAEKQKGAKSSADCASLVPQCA
MrgX1 antag conf – MrgX1 receptor antagonists, duplicate retest, confirmation, HEK293 cells, Fluo-4 calcium flux | shares compounds with MrgX1 antag | BAM8-22 calcium flux; hits give low values | remaining BAM8-22 calcium response % of control (hits give low values), % at 10 µM | actives 19% (n = 2,300) | AID 602420, 2012;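 active = remaining agonist calcium response no higher than 100% minus 3 SD of agonist-only control wells, with starting fluorescence near control levels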;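 note: agonist BAM8-22 given at a near maximal EC90 to ECmax level; peak minus minimum fluorescence divided by baseline after agonist addition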
HEK293 Ca flux – nonspecific calcium signal in parental HEK293, confirmation, counter-screen for MrgX1 antagonist project, parental HEK293 cells, Fluo-4 calcium flux | shares compounds with MrgX1 antag | Fluo-4 calcium fluorescence, FDSS | fluorescence ratio F(max-min)/F0 at 10 µM | actives 2% (n = 4,000);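 active = duplicate-averaged calcium fluorescence ratio at least three times the standard deviation of buffer wells, a nonspecific response in parental cells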
HEK293 Ca counter – calcium response in parental HEK293 cells, primary screen, counter-screen for MrgX1 allosteric activator project, cell-based, Fluo-4 calcium flux, duplicate; shares compounds with MrgX1 antag; Fluo-4 fluorescence ratio; hits give high values; fluorescence ratio F(max-min)/F0 at 10 µM; actives 0.4% (n = 4,000); AID 624114, 2012;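 active = calcium fluorescence ratio, averaged over duplicates, at least 3 SD of the buffer-well ratio, meaning a nonspecific response in receptor-free cells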;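 note: untransfected parental HEK293 lacking MrgX1 used as counterscreen for MrgX1 allosteric activators; fluorescence change taken during the second addition on a kinetic imager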
HEK293 Ca cntr2 – calcium response in parental HEK293 cells, primary screen, counter-screen for MrgX1 agonist project, cell-based, Fluo-4 calcium flux, duplicate, agonist mode. AID 624115, 2012. shares compounds with MrgX1 antag. Fluo-4 calcium fluorescence (FDSS); hits give high values. fluorescence ratio F(max-min)/F0 at 10 µM. actives 8.7% (n = 4,000);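 active = calcium fluorescence ratio at least three times the spread of buffer wells, meaning a non-specific response in parental cells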
* marks the source's active call; other numbers are inactive results.

How did O=C(COc1ccccc1)NC(=S)Nc1ccc2c3c(cccc13)CC2 do in these assays?
MrgX1 antag: inactive; MrgX1 PAM: inactive; RGS4 pot: inactive; MrgX1 ag: inactive; RGS4 inh: inactive

Results for COC(=O)c1sc(-c2ccc(C(C)(C)C)cc2)cc1NC(=O)c1ccccc1C(=O)O ?
MrgX1 antag: -7.06*; MrgX1 PAM: inactive; RGS4 pot: inactive; MrgX1 ag: inactive; RGS4 inh: inactive; MrgX1 antag conf: 70.4%*; HEK293 Ca flux: inactive; HEK293 Ca counter: inactive; HEK293 Ca cntr2: 99.5*

Results for O=C(CSCc1ccc(Br)cc1)Nc1ccccc1C(=O)N1CCOCC1 ?
MrgX1 antag: inactive; MrgX1 PAM: inactive; RGS4 pot: inactive; MrgX1 ag: inactive; RGS4 inh: inactive

Results for COc1ccc(C(=O)NN/C(C)=C/C(=O)C(F)(F)C(F)(F)C(F)(F)F)cc1 ?
MrgX1 antag: inactive; MrgX1 PAM: inactive; RGS4 pot: inactive; MrgX1 ag: inactive; RGS4 inh: inactive

Results for CCc1cc(C(=O)N2CCCC(C(=O)c3cccc4ccccc34)C2)n(C)n1 (stereo unspecified) ?
MrgX1 antag: inactive; MrgX1 PAM: inactive; RGS4 pot: inactive; MrgX1 ag: inactive; RGS4 inh: inactive

How did COC(=O)Nc1c(-c2ccccc2)nc2ccc(C)cn12 do in these assays?
MrgX1 antag: inactive; MrgX1 PAM: inactive; RGS4 pot: inactive; MrgX1 ag: inactive; RGS4 inh: inactive

What do the screens show for `Cc1cc(=O)[nH]c(SCCOc2ccc(OC(C)C)cc2)n1`?
MrgX1 antag: -6.72*; MrgX1 PAM: inactive; RGS4 pot: inactive; MrgX1 ag: inactive; RGS4 inh: inactive; MrgX1 antag conf: inactive; HEK293 Ca flux: inactive; HEK293 Ca counter: inactive; HEK293 Ca cntr2: inactive

How did O=C(NS(=O)(=O)c1ccc(Cl)cc1)c1ccccc1 do in these assays?
MrgX1 antag: -4.9*; MrgX1 PAM: inactive; RGS4 pot: inactive; MrgX1 ag: inactive; RGS4 inh: inactive; MrgX1 antag conf: inactive; HEK293 Ca flux: inactive; HEK293 Ca counter: inactive; HEK293 Ca cntr2: inactive

What do the screens show for `Nn1c(COc2ccccc2F)nnc1SCC(=O)NC1CCS(=O)(=O)C1` (stereo unspecified)?
MrgX1 antag: inactive; MrgX1 PAM: inactive; RGS4 pot: inactive; MrgX1 ag: inactive; RGS4 inh: inactive

How did CC(C)c1ccc(N2C(=O)CC(Sc3ncn[nH]3)C2=O)cc1 (stereo unspecified) do in these assays?
MrgX1 antag: inactive; MrgX1 PAM: inactive; RGS4 pot: inactive; MrgX1 ag: inactive; RGS4 inh: inactive

What do the screens show for `CC(=O)c1ccc(NC(=O)C(C)NCc2ccccc2Cl)cc1` (stereo unspecified)?
MrgX1 antag: -6.23*; MrgX1 PAM: inactive; RGS4 pot: inactive; MrgX1 ag: inactive; RGS4 inh: inactive; MrgX1 antag conf: inactive; HEK293 Ca flux: inactive; HEK293 Ca counter: inactive; HEK293 Ca cntr2: inactive
